Results as given in ChEMBL document CHEMBL1151481, “Cytotoxic polyprenylated xanthones from the resin of Garcinia hanburyi” (J Nat Prod, 2009).

Test system: HeLa
Experiment: Cytotoxicity against human HeLa cells after […] by MTT assay
Type: functional, cell-based
How it was run: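 MTT read-out on HeLa cells, with an adriamycin positive control. Each determination was run in triplicate and reported as mean ± SEM. The 50% inhibitory concentration was obtained by interpolating concentration–inhibition curves.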

Structure (SMILES)	IC50 (Homo sapiens, HeLa) [nM]	IC50 (hela) [nM]
COC(=O)/C(C)=C\C[C@@]12OC(C)(C)[C@@H]3C[C@@H](CC4C(=O)c5c(O)c6c(c(CC=C(C)C)c5O[C@]431)OC(C)(C)C=C6)C2=O (stereo partly specified)	111000	–
CC(C)=CCC[C@]1(C)C=Cc2c(O)c3c(c(CC=C(C)C)c2O1)O[C@]12C(=C[C@@H]4C[C@H]1C(C)(C)O[C@@]2(C/C=C(/C)C(=O)O)C4=O)C3=O [GAMBOGIC ACID]	700	–
CC(C)=CCC/C(C)=C/Cc1c(O)c2c(c3c1O[C@@H](C(C)(C)O)C3)O[C@]13C(=C[C@@H]4C[C@H]1C(C)(C)O[C@@]3(C/C=C(/C)C(=O)O)C4=O)C2=O [GAMBOGENIFIC ACID]	1790	–
CO[C@]12C=C3C(=O)c4c(O)c5c(c(CC=C(C)C)c4O[C@@]34[C@@H](C1)C(C)(C)O[C@@]4(C/C=C(/C)C(=O)O)C2=O)O[C@@](C)(CCC=C(C)C)C=C5	850	–
CC(C)=CCCC1(C)C=Cc2c(O)c3c(c(CC=C(C)C)c2O1)O[C@]12C(C3=O)C(O)[C@@H]3C[C@H]1C(C)(C)O[C@@]2(C/C=C(/C)C(=O)O)C3=O (stereo in doubt; 14)	–	630
CC(C)=CCc1c2c(c(O)c3c1O[C@]14C(C3=O)[C@@H](O)[C@@H]3C[C@H]1C(C)(C)O[C@@]4(C/C=C(/C)C(=O)O)C3=O)C=CC(C)(C)O2 (stereo partly specified)	1710	–
C=C(C)C1CCC2(C)CC1c1c(O)c3c(c(CC=C(C)C)c1O2)O[C@]12C(=C[C@]4(OC)C[C@H]1C(C)(C)O[C@@]2(C/C=C(/C)C(=O)O)C4=O)C3=O (stereo partly specified)	910	–
CO[C@]12C=C3C(=O)c4c(O)c5c(c(CC=C(C)C)c4O[C@@]34[C@@H](C1)C(C)(C)O[C@@]4(C/C=C(/C)C(=O)O)C2=O)O[C@](C)(CCC=C(C)C)C=C5	930	–
CC(C)=CCC/C(C)=C/Cc1c(O)c(CC=C(C)C)c2c(c1O)C(=O)C1C=CCC3C(C)(C)OC4(CC=C(C)C(=O)O4)C13O2 (stereo unspecified)	8680	–
CO[C@]12C=C3C(=O)c4c(O)c5c(c(CC=C(C)C)c4O[C@@]34[C@@H](C1)C(C)(C)O[C@@]4(C/C=C(/C)CO)C2=O)OC(C)(C)C=C5	1210	–
CC(C)=CCc1c2c(c(O)c3c1OC(C)(C)C1CCC(C)=CC31)C(=O)C1=C[C@@H]3C[C@H]4C(C)(C)O[C@@](C/C=C(/C)C(=O)O)(C3=O)[C@@]14O2 (stereo partly specified) [GAMBOGEFIC ACID]	560	–
CC(C)=CCc1c2c(c(O)c3c1O[C@]14C(=C[C@@H]5C[C@H]1C(C)(C)O[C@@]4(C/C=C(/C)C(=O)O)C5=O)C3=O)C=CC(C)(CC/C=C/C(C)(C)O)O2 (stereo partly specified) [OXYGAMBOGIC ACID]	1910	–
CC(C)=CCC/C(C)=C/COc1cc(O)c2c(c1CC=C(C)C)O[C@]13C(=C[C@@H]4C[C@H]1C(C)(C)O[C@@]3(CC=C(C)C)C4=O)C2=O	4090	–
COc1cccc2c1C(=O)c1c(O)c3c(c(O)c1C2=O)C[C@@](O)(C(=O)CO)C[C@@H]3O[C@H]1C[C@H](N)[C@H](O)[C@H](C)O1 [DOXORUBICIN]	410	–
CC(C)=CCC/C(C)=C/Cc1c(O)c(CC=C(C)C)c2c(c1O)C(=O)C1C(O)[C@@H]3C[C@H]4C(C)(C)O[C@@](C/C=C(/C)C(=O)O)(C3=O)[C@@]14O2 (stereo partly specified)	5080	–
CC(C)=CCCC1(C)C=Cc2c(O)c3c(c(CC=C(C)C)c2O1)O[C@]12C(C3=O)C(O)[C@@H]3C[C@H]1C(C)(C)O[C@@]2(C/C=C(/C)C(=O)O)C3=O (stereo in doubt; 13)	640	–
